Data taken from ChEMBL document CHEMBL4689842, “EUbOPEN Chemogenomics Library wave 1” (2021).

Columns and labels:
Type in all cases: toxicity, cell-based
U2OS = experiment: Incucyte cell viability with U2OS; conditions: human, 10 µM, compound concentration 10 uM; further: filed as whole numbers so only -1 and 0 and 1 occur
Fibroblast [1] = experiment: Multiplex assay against human fibroblast
How it was run: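 At seeding, live cells were stained with Hoechst33342, BioTracker Green Microtubule Cytoskeleton Dye, MitoTracker Red and Annexin V Alexa Fluor 680. After compound addition they were imaged on a CQ1 microscope at 37°C and 5% CO2, and CellPathfinder machine-learning gating sorted them into Hoechst high-intensity objects or normal cells, with normal cells further split into healthy, pyknosed or fragmented nuclei and pyknosed cells into mitotic or apoptotic. Tubulin, mitochondrial-mass and membrane-permeability phenotypes are given as per cents of cells with healthy nuclei.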

Fibroblast [2] = experiment: Incucyte cell viability with human fibroblast; conditions: 10 µM, compound concentration 10 uM; further: filed as whole numbers so only -1 and 0 and 1 occur
[3] = 0 h, replicate number 1, timepoint 0 hours
[4] = 18 h, replicate number 1, timepoint 18 hours
[5] = 24 h, replicate number 1, timepoint 24 hours
[6] = 12 h, 1 µM, compound concentration 1 uM, replicate 1
[7] = 12 h, 1 µM, compound concentration 1 uM, replicate 2
[8] = 12 h, 10 µM, compound concentration 10 uM, replicate 1
[9] = 12 h, 10 µM, compound concentration 10 uM, replicate 2
[10] = 24 h, 1 µM, compound concentration 1 uM, replicate 1
[11] = 24 h, 1 µM, compound concentration 1 uM, replicate 2
[12] = 24 h, 10 µM, compound concentration 10 uM, replicate 1
[13] = 24 h, 10 µM, compound concentration 10 uM, replicate 2
[14] = 48 h, 1 µM, compound concentration 1 uM, replicate 1
[15] = 48 h, 1 µM, compound concentration 1 uM, replicate 2
[16] = 48 h, 10 µM, compound concentration 10 uM, replicate 1
[17] = 48 h, 10 µM, compound concentration 10 uM, replicate 2

## CN1C(=O)[C@@H](NC(=O)c2cc3ccccc3[nH]2)N=C(c2ccccc2)c2ccccc21 [DEVAZEPIDE]
U2OS; [3]
  Growth Rate: 0
U2OS; 6 h, replicate number 1, timepoint 6 hours
  Growth Rate: 1
U2OS; 12 h, replicate number 1, timepoint 12 hours
  Growth Rate: 1
U2OS; [4]
  Growth Rate: 1
U2OS; 18 h, replicate number 2, timepoint 18 hours
  Growth Rate: 0
U2OS; [5]
  Growth Rate: 1
U2OS; 24 h, replicate number 2, timepoint 24 hours
  Growth Rate: 0
Fibroblast [1]; [6]
  Population Apoptotic (%): 72%
  Population Fragmented Nuclei (%): 21%
  Population Healthy Nuclei (%): 36%
  Population Hoechst High Intensity Objects (%): 13%
  Population Membrane Permeable-Phenotype (%): 34%
  Population Mitochondria Different-Phenotype (%): 3%
  Population Mitotic Cells (%): 27%
  Population Normal (%): 87%
  Population Pyknosed Nuclei (%): 41%
  Population Tubulin-Different-Phenotype (%): 56%
  Total Cell Count: 100
Fibroblast [1]; [7]
  Population Apoptotic (%): 33%
  Population Fragmented Nuclei (%): 4%
  Population Healthy Nuclei (%): 85%
  Population Hoechst High Intensity Objects (%): 5%
  Population Membrane Permeable-Phenotype (%): 9%
  Population Mitochondria Different-Phenotype (%): 23%
  Population Mitotic Cells (%): 66%
  Population Normal (%): 94%
  Population Pyknosed Nuclei (%): 9%
  Population Tubulin-Different-Phenotype (%): 10%
  Total Cell Count: 68
Fibroblast [1]; [8]
  Population Apoptotic (%): 67%
  Population Fragmented Nuclei (%): 18%
  Population Healthy Nuclei (%): 48%
  Population Hoechst High Intensity Objects (%): 16%
  Population Membrane Permeable-Phenotype (%): 42%
  Population Mitochondria Different-Phenotype (%): 15%
  Population Mitotic Cells (%): 32%
  Population Normal (%): 83%
  Population Pyknosed Nuclei (%): 33%
  Population Tubulin-Different-Phenotype (%): 68%
  Total Cell Count: 112
Fibroblast [1]; [9]
  Population Apoptotic (%): 33%
  Population Fragmented Nuclei (%): 20%
  Population Healthy Nuclei (%): 75%
  Population Hoechst High Intensity Objects (%): 7%
  Population Membrane Permeable-Phenotype (%): 37%
  Population Mitochondria Different-Phenotype (%): 48%
  Population Mitotic Cells (%): 66%
  Population Normal (%): 92%
  Population Pyknosed Nuclei (%): 5%
  Population Tubulin-Different-Phenotype (%): 66%
  Total Cell Count: 65
Fibroblast [1]; [10]
  Population Apoptotic (%): 44%
  Population Fragmented Nuclei (%): 25%
  Population Healthy Nuclei (%): 46%
  Population Hoechst High Intensity Objects (%): 13%
  Population Membrane Permeable-Phenotype (%): 21%
  Population Mitochondria Different-Phenotype (%): 14%
  Population Mitotic Cells (%): 56%
  Population Normal (%): 86%
  Population Pyknosed Nuclei (%): 27%
  Population Tubulin-Different-Phenotype (%): 73%
  Total Cell Count: 104
Fibroblast [1]; [11]
  Population Apoptotic (%): 37%
  Population Fragmented Nuclei (%): 7%
  Population Healthy Nuclei (%): 82%
  Population Hoechst High Intensity Objects (%): 1%
  Population Membrane Permeable-Phenotype (%): 3%
  Population Mitochondria Different-Phenotype (%): 10%
  Population Mitotic Cells (%): 62%
  Population Normal (%): 98%
  Population Pyknosed Nuclei (%): 10%
  Population Tubulin-Different-Phenotype (%): 6%
  Total Cell Count: 79
Fibroblast [1]; [12]
  Population Apoptotic (%): 43%
  Population Healthy Nuclei (%): 54%
  Population Hoechst High Intensity Objects (%): 12%
  Population Membrane Permeable-Phenotype (%): 34%
  Population Mitochondria Different-Phenotype (%): 9%
  Population Mitotic Cells (%): 56%
  Population Normal (%): 87%
  Population Pyknosed Nuclei (%): 16%
  Population Tubulin-Different-Phenotype (%): 55%
  Total Cell Count: 108
Fibroblast [1]; [13]
  Population Apoptotic (%): 92%
  Population Fragmented Nuclei (%): 28%
  Population Healthy Nuclei (%): 49%
  Population Hoechst High Intensity Objects (%): 7%
  Population Membrane Permeable-Phenotype (%): 19%
  Population Mitochondria Different-Phenotype (%): 45%
  Population Mitotic Cells (%): 7%
  Population Normal (%): 92%
  Population Pyknosed Nuclei (%): 22%
  Population Tubulin-Different-Phenotype (%): 51%
  Total Cell Count: 68
Fibroblast [1]; [14]
  Population Apoptotic (%): 53%
  Population Fragmented Nuclei (%): 35%
  Population Healthy Nuclei (%): 46%
  Population Hoechst High Intensity Objects (%): 22%
  Population Membrane Permeable-Phenotype (%): 36%
  Population Mitochondria Different-Phenotype (%): 18%
  Population Mitotic Cells (%): 46%
  Population Normal (%): 77%
  Population Pyknosed Nuclei (%): 18%
  Population Tubulin-Different-Phenotype (%): 66%
  Total Cell Count: 92
Fibroblast [1]; [15]
  Population Apoptotic (%): 0%
  Population Fragmented Nuclei (%): 19%
  Population Healthy Nuclei (%): 79%
  Population Hoechst High Intensity Objects (%): 7%
  Population Membrane Permeable-Phenotype (%): 14%
  Population Mitochondria Different-Phenotype (%): 3%
  Population Mitotic Cells (%): 100%
  Population Normal (%): 92%
  Population Pyknosed Nuclei (%): 0%
  Population Tubulin-Different-Phenotype (%): 54%
  Total Cell Count: 127
Fibroblast [1]; [16]
  Population Apoptotic (%): 66%
  Population Fragmented Nuclei (%): 44%
  Population Healthy Nuclei (%): 42%
  Population Hoechst High Intensity Objects (%): 12%
  Population Membrane Permeable-Phenotype (%): 22%
  Population Mitochondria Different-Phenotype (%): 12%
  Population Mitotic Cells (%): 33%
  Population Normal (%): 87%
  Population Pyknosed Nuclei (%): 12%
  Population Tubulin-Different-Phenotype (%): 57%
  Total Cell Count: 107
Fibroblast [1]; [17]
  Population Apoptotic (%): 100%
  Population Fragmented Nuclei (%): 37%
  Population Healthy Nuclei (%): 61%
  Population Hoechst High Intensity Objects (%): 8%
  Population Membrane Permeable-Phenotype (%): 29%
  Population Mitochondria Different-Phenotype (%): 11%
  Population Mitotic Cells (%): 0%
  Population Normal (%): 91%
  Population Pyknosed Nuclei (%): 1%
  Population Tubulin-Different-Phenotype (%): 61%
  Total Cell Count: 96
Fibroblast [2]; [3]
  Growth Rate: 0
Fibroblast [2]; [4]
  Growth Rate: 1
Fibroblast [2]; [5]
  Growth Rate: 1
